Source: ChEMBL document CHEMBL5034012, “Procainamide-SAHA Fused Inhibitors of hHDAC6 Tackle Multidrug-Resistant Malaria Parasites” (J Med Chem, 2021)
pIC50: −log10 of the molar value. Calls of active or inactive are those of the source. The rule behind the calls is not given here.

What was measured:
Plasmodium falciparum [1] = experiment: Antiplasmodial activity against Plasmodium falciparum 3D7 assessed as time to kill initial parasite load at 10 times IC50 concentration; assay type: functional
How it was run: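 Parasite reduction rate assay on 3D7 cultures containing mostly rings, with DHA and pyrimethamine as references. Exposure windows of 6, 24, 48, 72 and 96h; cells then washed, serially diluted 1/3 in fresh RBC and grown 3 weeks before SYBR-green I read-out. Number of wells with growth gives viable parasites per time point, per Sanz et al. One experiment in duplicate.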

Plasmodium falciparum [2] = experiment: Antiplasmodial activity against synchronized ring stage Plasmodium falciparum 3D7 assessed as parasite reduction rate in lag phase by measuring time required to achieve maximum speed of action at 10 times IC50 concentration; assay type: functional
How it was run: (§1)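 3D7 culture of mostly rings exposed to drug for 6, 24, 48, 72 or 96h. Then washed, serially diluted 1/3 in fresh RBC and grown 3 weeks. Growth read by SYBR-green I. Number of wells with growth used to back-calculate viable parasites at each time point and derive growth parameters. One experiment, run in duplicate.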

Plasmodium falciparum [3] = experiment: Antiplasmodial activity against synchronized ring stage Plasmodium falciparum 3D7 assessed as parasite reduction over one cycle upto 48 hrs at 10 times IC50 concentration; assay type: functional; details: time hrs <=48; how it was run: as §1
HepG2 = experiment: cells; assay type: functional, cell-based; details: Homo sapiens, HepG2, 72 h
Plasmodium falciparum [4] = experiment: Antiplasmodial activity against asynchronous asexual culture of Plasmodium falciparum NF54 assessed as parasite growth inhibition; assay type: functional, organism-based
How it was run: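 Asynchronous asexual NF54 cultures exposed to 7-point, 2-step serial dilutions starting at 500nM. DHA served as positive control, DMSO as negative. IC50 interpolated from three independent experiments run in triplicate.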

Histone deacetylase = experiment: Inhibition of human HDAC using human HeLa cell nuclear extract measured after 60 mins by fluorescence assay; assay type: tissue-based
HL-60 [5] = experiment: cells; assay type: functional, cell-based; details: Homo sapiens, HL-60, 72 h
Plasmodium falciparum [6] = experiment: Antiplasmodial activity against Plasmodium falciparum stage IIb-III gametocytes assessed as abnormal morphology by measuring rounded/swollen at highest concentration measured after 72 hrs using Geimsa staining based assay; assay type: functional
How it was run: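 Day-4 stage IIb-III gametocytes (asexuals removed by N-acetyl glucosamine), about 1% gametocytemia at 2% hematocrit, treated 72h at 10, 5, 1 or 0.5 µM against 0.1% DMSO. Then washed and recultured with daily medium changes. Morphology and parasitemia scored daily on Giemsa-stained thin smears.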

Plasmodium falciparum [7] = experiment: Antiplasmodial activity against Plasmodium falciparum NF54 late stage IV-V gametocytes assessed as reduction in number of exflagellation centers in at 1 uM treated for 72 hrs; assay type: functional, organism-based
How it was run: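 Synchronous gametocytes induced; asexual forms removed with N-acetyl glucosamine for 5 days. Day-9 stage IV-V gametocytes, about 1% gametocytemia at 2% hematocrit, treated 72h at 10, 5, 1 or 0.5 µM against 0.1% DMSO. Then washed and recultured with daily medium changes. […], pelleted cells mixed 1:1 with human serum. Exflagellation centers counted over ≥10 fields at 40× within one hour. Two independent experiments; one-way ANOVA.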

HL-60 [8] = experiment: Cytotoxicity against human HL-60 cells assessed as inhibition of cell proliferation at 10 uM measured after 72 hrs by ATPlite assay; assay type: functional
How it was run: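 Cells exposed to compound for 72h; viability read by ATPlite. DMSO control. Technical triplicates, at least two biological replicates. IC50 interpolated from the curves.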

Plasmodium falciparum [9] = experiment: Antiplasmodial activity against Cambodian multidrug-resistant Plasmodium falciparum isolate incubated for 96 hrs measured by SYBR Green 1 assay; assay type: functional, organism-based
How it was run: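 Cambodian isolates chosen by multidrug-resistance pattern, 10 per resistance type. Ring-synchronized cultures at 2% hematocrit and 1% starting parasitemia; 11-point 2-step dilutions from 500nM; 96h incubation, then SYBR-green I read-out. Mefloquine and monodesethylamodiaquine served as positive controls. Triplicate wells, one biological replicate per isolate.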

[10] = target: Histone deacetylase (Homo sapiens) (UniProt Q13547+O15379+Q9UBN7+Q92769+Q9UQL6+Q8WUI4+Q9BY41+Q96DB2+P56524+Q9UKV0+Q969S8); experiment: Inhibition of human HDAC using human HeLa cell nuclear extract 1 uM by fluorescence assay
How it was run: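 HeLa nuclear extract (3x10⁻³mg) incubated with compound and 43 µM Tosyl-Gly-Pro-Lys(Ac)-AMC. Buffer: 25mM Tris-HCl pH 8, 140mM NaCl, 3mM KCl, 1mM MgCl₂. Run 45 min at 37°C, then trypsin (1mg/mL) 15min at RT, then ethanol. AMC fluorescence read at ex 380/em 460nm. Background subtracted; data normalized to DMSO. Duplicates in ≥2 independent experiments.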

SMILES	pIC50 (HepG2)	pIC50 (Plasmodium falciparum [4])	IC50 (Histone deacetylase)	pIC50 (HL-60 [5])	also measured
CCc1nc(N)nc(N)c1-c1ccc(Cl)cc1 [PYRIMETHAMINE]					LT99.9 (Plasmodium falciparum [1]): 44.1 h; Time (Plasmodium falciparum [2]): 24 h; log(activity) (Plasmodium falciparum [3]): 3.57
CCN(CC)c1ccc(NC(=O)CCCCCCC(=O)NO)cc1	5.62	6.62	210 nM	5.57	
CCN(CC)CCCNC(=O)c1ccc(NC(=O)CCCCCCC(=O)NO)cc1	5.09	7.19	160 nM	4.47	
C[C@H]1[C@@H](O)O[C@@H]2O[C@@]3(C)CC[C@H]4[C@H](C)CC[C@@H]1[C@@]24OO3 [ARTENIMOL]		8.52			LT99.9 (Plasmodium falciparum [1]): 21.2 h; Time (Plasmodium falciparum [2]): 0 h; log(activity) (Plasmodium falciparum [3]): 5.12
O=C(CCCCCCC(=O)Nc1ccccc1)NO [VORINOSTAT]					Activity (Plasmodium falciparum [6]): <=90%; Activity (Plasmodium falciparum [7]): inactive
CCC(CC)CCNC(=O)c1ccc(NC(=O)CCCCCCC(=O)NO)cc1	< 4.00	< 6.30		< 5.00	
O=C(CCCCCCC(=O)Nc1ccc(C(=O)NCCN2CCOCC2)cc1)NO	4.59	6.47	230 nM		inhibition at 10 µM (HL-60 [8]): 40%
CCNCc1cc(Nc2ccnc3cc(Cl)ccc23)ccc1O [DESETHYL AMODIAQUINE]					pIC50 (Plasmodium falciparum [9]): 7.05
CCN(CC)CCNC(=O)c1ccc(NC(=O)CCCCC(=O)NO)cc1		6.39			inhibition [10]: 60%
CC(C)(C)OC(=O)N1CCC(NC(=O)c2ccc(NC(=O)CCCCCCC(=O)NO)cc2)CC1	3.82	6.33		5.60	
